Test results from ChEMBL document CHEMBL1127795, “Small-molecule immunostimulants. Synthesis and activity of 7,8-disubstituted guanosines and structurally related compounds” (1994).

How the values were obtained:
[1] = species: Mus musculus; experiment: Percent of maximum response was tested to augment the antibody response of B cells to sheep red blood cell challenge; assay type: functional
Method in brief: (§1)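 CBA/CaJ spleen cells depleted of T cells with anti-T cell monoclonal antibody (1:1000, 30 min, 4 °C) then complement (37 °C, 45 min). Cultured ± 0.1% SRBC antigen in serum-containing medium with compound from zero to 10⁻³ M for 4 d. Plaque-forming cells counted in agarose with guinea pig complement. ED50 and maximal response relative to a concurrent standard.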

[2] = species: Mus musculus; experiment: Percent of maximum response was tested for its ability to act as B-cell mitogens (mitogenicity); assay type: functional
Method in brief: (§2)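 CBA/CaJ mouse spleen cells (1 × 10⁵/0.2 mL) exposed to graded compound concentrations, dissolved in water or DMSO and diluted in medium, for 24 h. [³H]thymidine then added for a further 24 h; incorporation by scintillation counting. ED50 and maximal response expressed relative to a concurrently run standard (loxoribine in most cases).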

[3] = species: Mus musculus; experiment: Ability to act as B-cell mitogens; assay type: functional; settings: read-out: ED50 (the source's name); method in brief: as §2
[4] = species: Mus musculus; experiment: Augment antibody response of B cells to sheep red blood cell (SRBC) challenge (adjuvanticity); assay type: functional; settings: read-out: ED50 (the source's name); method in brief: as §1
[5] = system: YAC-1; experiment: Percent of maximum response was tested for its ability to stimulate the natural killer response in murine in vitro cell assays; assay type: functional, Mus musculus
[6] = system: YAC-1; experiment: Stimulation of natural killer (NK) response in Yac-1 cell line (mouse, lymphoma); Neg indicates a response lower than vehicle control; assay type: functional, cell-based
[7] = system: YAC-1; experiment: Stimulation of natural killer (NK) response in Yac-1 cell line (mouse, lymphoma); assay type: functional; settings: read-out: ED50 (the source's name)

SMILES	Max response [1] [%]	Max response [2] [%]	EC50 [3] [µM]	EC50 [4] [µM]	Max response [5] [%]	ED50 [6]	EC50 [7] [µM]
CC1(C)O[C@@H]2[C@H](O1)[C@@H](CO)O[C@H]2n1c(=O)n(C/C=C/c2ccccc2)c2c(O)nc(N)nc21	16	10					
CCOC(=O)Cn1c(=O)n(C2OC(CO)[C@@H](O)[C@H]2O)c2nc(N)nc(O)c21 (stereo not given in full)	86	58	630	48			
N#Cc1cccc(Cn2c(=O)n(C3OC(CO)[C@@H](O)[C@H]3O)c3nc(N)nc(O)c32)c1 (stereo not given in full)	16			3	11	Negative	
Nc1nc(O)c2c(n1)n(C1OC(CO)[C@@H](O)[C@H]1O)c(=O)n2Cc1ccc(Cl)cc1 (stereo not given in full)	15			14	27		180
C=CCn1c(=O)n(C2OC(COC(=O)COC)[C@@H](OC(=O)COC)[C@H]2OC(=O)COC)c2nc(NC(=O)COC)nc(O)c21 (stereo not given in full)	216	53	819	28	60		150
C=CCn1c(=S)n(C2OC(CO)[C@@H](O)[C@H]2O)c2nc(N)nc(O)c21 (stereo not given in full)	100	151	20	1			
NCC(O)Cn1c(=O)n(C2OC(CO)[C@@H](O)[C@H]2O)c2nc(N)nc(O)c21 (stereo not given in full)	110			28			
CCCn1c(=O)n(C2CCC(CO)O2)c2nc(N)nc(O)c21 (stereo not given)	118	84	52	6	102		14
C=CCn1c(=O)n(Cc2ccccc2)c2nc(N)nc(O)c21	25			5			
C=CCn1c(=O)n(CCCCCCCC)c2nc(N)nc(O)c21	130			37			
CCn1c(=O)n(C2OC(CO)[C@@H](O)[C@H]2O)c2nc(N)nc(O)c21 (stereo not given in full)	82	82		15			
C=CCn1c(=O)n(C2OC(COC(=O)CCC)[C@@H](OC(=O)CCC)[C@H]2OC(=O)CCC)c2nc(NC(=O)CCC)nc(O)c21 (stereo not given in full)	109			53	12	Negative	
Nc1nc(O)c2c(n1)n(C1OC(CO)[C@@H](O)[C@H]1O)c(=O)n2Cc1ccc(OCc2ccccc2)cc1 (stereo not given in full)	5			8	6	Negative	
Nc1nc(O)c2c(n1)n(C1OC(CO)[C@@H](O)[C@H]1O)c(=O)n2CC(O)CO (stereo not given in full)	136			45			
C=CCSc1nc2c(O)nc(N)nc2n1C1OC(CO)[C@@H](O)[C@H]1O (stereo not given in full)	107	57	485	107			
Cn1c(=O)n(C2OC(CI)[C@@H](O)[C@H]2O)c2nc(N)nc(O)c21 (stereo not given in full)	32	4	52				
CCCCn1c(=O)n(C2OC(CO)[C@@H](O)[C@H]2O)c2nc(N)nc(O)c21 (stereo not given in full)	86	70	100	11			
C=CCn1c(=O)n(C2OC(CO)[C@@H](O)C2O)c2nc(N)nc(O)c21 (stereo not given in full)	143	76	233	17	68		60
N#Cc1ccc(Cn2c(=O)n(C3OC(CO)[C@@H](O)[C@H]3O)c3nc(N)nc(O)c32)cc1 (stereo not given in full)	50			15	0	Negative	
COc1ccc(Cn2c(=O)n(C3OC(CO)[C@@H](O)[C@H]3O)c3nc(N)nc(O)c32)cc1 (stereo not given in full)	44	14	2400	135			
C=CCn1c(=O)n([C@@H]2O[C@H](CO)[C@H]3OC(CCC)(CCC)O[C@H]32)c2nc(N)nc(O)c21	123	38		4	56		11
CCCCCCn1c(=O)n(C2OC(CO)[C@@H](O)[C@H]2O)c2nc(N)nc(O)c21 (stereo not given in full)		11	600				
C=CCn1c(=O)n(CCC(COCc2ccccc2)COCc2ccccc2)c2nc(N)nc(O)c21	68			7			
C=CCn1c(=S)n([C@@H]2O[C@H](CO)[C@H]3OC(C)(C)O[C@H]32)c2nc(N)nc(O)c21	89	9	45	55	30		40

SMILES	Max response [1] [%]	Max response [2] [%]	EC50 [3] [µM]	EC50 [4] [µM]	Max response [5] [%]	ED50 [6]	EC50 [7] [µM]
Cn1c(=O)n([C@@H]2O[C@H](CO)[C@H]3OC(C)(C)O[C@H]32)c2nc(N)nc(O)c21	193	17		168			
C=CCn1c(=[Se])n(C2OC(CO)[C@@H](O)[C@H]2O)c2nc(N)nc(O)c21 (stereo not given in full)	70	107	118	15			
[N-]=[N+]=NCC(O)Cn1c(=O)n(C2OC(CO)[C@@H](O)[C@H]2O)c2nc(N)nc(O)c21 (stereo not given in full)	91			39			
C=CCn1/c(=N\C#N)n([C@H]2OC(CO)[C@@H](O)[C@H]2O)c2nc(N)nc(O)c21 (stereo not given in full)	85			156			
Nc1nc(O)c2c(n1)n(C1OC(CO)[C@@H](O)[C@H]1O)c(=O)n2Cc1ccccc1 (stereo not given in full)	110			6			
C=CCn1c(=O)n(C2OC(CO[Si](c3ccccc3)(c3ccccc3)C(C)(C)C)[C@@H](O)[C@H]2O)c2nc(N)nc(O)c21 (stereo not given in full)	33			18	15	Negative	
Nc1nc(O)c2c(n1)n(C1OC(CO)[C@@H](O)[C@H]1O)c(=O)n2CC(O)CN1CCN(c2ccc(F)cc2)CC1 (stereo not given in full)	16						
C=CCn1c(=O)n(C2CN(C(c3ccccc3)c3ccccc3)CC(CO)O2)c2nc(N)nc(O)c21 (stereo not given)					46		12
Cn1c(=O)n(C2OC(CO)[C@@H](O)[C@H]2O)c2nc(N)nc(O)c21 (stereo not given in full)	99	100	120	10	72		56
NC(=O)Cn1c(=O)n(C2OC(CO)[C@@H](O)[C@H]2O)c2nc(N)nc(O)c21 (stereo not given in full)	32	72	117	190	42		90
C=CCn1c(=O)n([C@@H]2O[C@H](CO)[C@H]3OC(C)(CCC(=O)O)O[C@H]32)c2nc(N)nc(O)c21 (stereo not given in full)					0	Negative	
C=CCn1c(=O)n(C2OC(CO[Si](C)(C)C(C)(C)C)[C@@H](O)[C@H]2O)c2nc(N)nc(O)c21 (stereo not given in full)	5			1	6	Negative	
C=CCn1c(=S)n(C2OC(COC(C)=O)[C@@H](OC(C)=O)[C@H]2OC(C)=O)c2nc(NC(C)=O)nc(O)c21 (stereo not given in full)	60	134	295	7	77		5
C=CCn1c(=O)n(CCCC)c2nc(N)nc(O)c21	77	36	11	2	21		4
Nc1nc(O)c2c(n1)n(C1OC(CO)[C@@H](O)[C@H]1O)c(=O)n2CCCl (stereo not given in full)	101			4	83		19
Nc1nc(O)c2c(n1)n(C1OC(CO)[C@@H](O)[C@H]1O)c(=O)n2C/C=C/c1ccccc1 (stereo not given in full)	73	5	4500	103			
CN(C)CCCn1c(=O)n(C2OC(CO)[C@@H](O)[C@H]2O)c2nc(N)nc(O)c21 (stereo not given in full)	83	63	820	194			
C=CCn1c(=S)n(C2OC(COC(C)=O)[C@H]3OC(C)(C)O[C@@H]23)c2nc(N)nc(O)c21 (stereo not given in full)	141	20	50	50	30		30
Nc1nc(O)c2nc(S)n([C@@H]3O[C@H](CO)[C@@H](O)[C@H]3O)c2n1	100	100	532	50			
C=CCn1c(=O)n([C@@H]2O[C@H](CO)[C@H]3OC(=O)O[C@H]32)c2nc(N)nc(O)c21	50	97	47	3	90		20
C=CCn1c(=S)n(C2OC(COC(C)=O)[C@@H](OC(C)=O)[C@H]2OC(C)=O)c2nc(N)nc(O)c21 (stereo not given in full)	141	96	34	5			
Nc1nc(O)c2c(n1)n(C1OC(CO)[C@@H](O)[C@H]1O)c(=O)n2CC(O)CSc1ccccc1 (stereo not given in full)	12			142			
COc1ccc(CCNCC(O)Cn2c(=O)n(C3OC(CO)[C@@H](O)[C@H]3O)c3nc(N)nc(O)c32)cc1OC (stereo not given in full)	3						
C=CCn1c(=S)n(COCCO)c2nc(N)nc(O)c21	9	7	13	14	28		55
